Test results: ChEMBL document CHEMBL1145088, “Ascochlorin derivatives as ligands for nuclear hormone receptors” (J Med Chem, 2003); call rule not given here

Tests used:
Estrogen receptor beta [1] = molecular target: T1, Estrogen receptor beta (Homo sapiens, UniProt Q92731); experiment: Minimum effective concentration for Estrogen receptor 2 (ER beta) inhibition
Procedure, shortened: (§1)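 U2OS cells were calcium-phosphate co-transfected with an ER expression vector (2 µg), an ER reporter plasmid (4 µg) and pCMV-β-galactosidase (4 µg) as internal control. After 12 h cells were PBS-washed and recovered 4 h, then trypsinized and exposed to drugs for 20 h. Lysate reporter activity was normalised to β-gal and expressed as stimulation index; triplicate cultures.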

[2] = molecular target: T2, Estrogen receptor (Homo sapiens) (UniProt P03372); experiment: Minimum effective concentration for Estrogen receptor 1 (ER alpha) inhibition; procedure, shortened: as §1
T2 sequence (whole entry): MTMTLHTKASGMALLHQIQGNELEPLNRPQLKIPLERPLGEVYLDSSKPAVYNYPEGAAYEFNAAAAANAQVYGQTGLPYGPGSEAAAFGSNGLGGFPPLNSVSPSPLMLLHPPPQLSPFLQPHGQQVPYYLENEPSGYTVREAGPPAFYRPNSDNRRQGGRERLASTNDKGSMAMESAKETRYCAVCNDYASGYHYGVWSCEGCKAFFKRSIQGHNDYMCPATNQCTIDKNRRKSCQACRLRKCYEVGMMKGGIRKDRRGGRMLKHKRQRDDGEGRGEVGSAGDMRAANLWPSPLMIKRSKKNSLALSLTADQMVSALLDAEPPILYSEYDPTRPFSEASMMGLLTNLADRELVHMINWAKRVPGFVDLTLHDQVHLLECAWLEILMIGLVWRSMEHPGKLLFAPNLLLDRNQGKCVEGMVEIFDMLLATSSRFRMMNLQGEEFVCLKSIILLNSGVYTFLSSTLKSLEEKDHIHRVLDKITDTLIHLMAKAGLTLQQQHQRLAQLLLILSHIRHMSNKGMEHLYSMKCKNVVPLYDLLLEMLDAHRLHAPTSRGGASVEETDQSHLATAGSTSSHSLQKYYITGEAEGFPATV

U2OS (Homo sapiens) = experiment: Concentration required for inhibition of U2OS cell growth
[3] = molecular target: T3, Nuclear receptor subfamily 1 group I member 2 (Homo sapiens, UniProt O75469); experiment: Minimum effective concentration required to activate pregnane X receptor (PXR)
T3 sequence (O75469 whole entry): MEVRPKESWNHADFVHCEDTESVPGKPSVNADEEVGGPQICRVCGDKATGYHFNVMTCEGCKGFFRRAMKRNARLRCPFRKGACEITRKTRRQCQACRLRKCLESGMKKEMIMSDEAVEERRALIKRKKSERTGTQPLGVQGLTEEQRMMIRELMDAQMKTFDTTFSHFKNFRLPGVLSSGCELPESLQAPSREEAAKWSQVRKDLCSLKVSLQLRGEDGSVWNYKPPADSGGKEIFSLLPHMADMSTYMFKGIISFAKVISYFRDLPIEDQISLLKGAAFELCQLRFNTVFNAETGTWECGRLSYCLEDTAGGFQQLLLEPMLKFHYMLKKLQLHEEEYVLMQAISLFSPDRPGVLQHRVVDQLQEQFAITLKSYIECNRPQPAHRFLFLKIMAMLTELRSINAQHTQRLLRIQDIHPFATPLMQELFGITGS

[4] = molecular target: T4, Androgen receptor (Homo sapiens) (UniProt P10275); experiment: Minimum effective concentration for androgen receptor (AR) activation
T4 sequence (whole entry): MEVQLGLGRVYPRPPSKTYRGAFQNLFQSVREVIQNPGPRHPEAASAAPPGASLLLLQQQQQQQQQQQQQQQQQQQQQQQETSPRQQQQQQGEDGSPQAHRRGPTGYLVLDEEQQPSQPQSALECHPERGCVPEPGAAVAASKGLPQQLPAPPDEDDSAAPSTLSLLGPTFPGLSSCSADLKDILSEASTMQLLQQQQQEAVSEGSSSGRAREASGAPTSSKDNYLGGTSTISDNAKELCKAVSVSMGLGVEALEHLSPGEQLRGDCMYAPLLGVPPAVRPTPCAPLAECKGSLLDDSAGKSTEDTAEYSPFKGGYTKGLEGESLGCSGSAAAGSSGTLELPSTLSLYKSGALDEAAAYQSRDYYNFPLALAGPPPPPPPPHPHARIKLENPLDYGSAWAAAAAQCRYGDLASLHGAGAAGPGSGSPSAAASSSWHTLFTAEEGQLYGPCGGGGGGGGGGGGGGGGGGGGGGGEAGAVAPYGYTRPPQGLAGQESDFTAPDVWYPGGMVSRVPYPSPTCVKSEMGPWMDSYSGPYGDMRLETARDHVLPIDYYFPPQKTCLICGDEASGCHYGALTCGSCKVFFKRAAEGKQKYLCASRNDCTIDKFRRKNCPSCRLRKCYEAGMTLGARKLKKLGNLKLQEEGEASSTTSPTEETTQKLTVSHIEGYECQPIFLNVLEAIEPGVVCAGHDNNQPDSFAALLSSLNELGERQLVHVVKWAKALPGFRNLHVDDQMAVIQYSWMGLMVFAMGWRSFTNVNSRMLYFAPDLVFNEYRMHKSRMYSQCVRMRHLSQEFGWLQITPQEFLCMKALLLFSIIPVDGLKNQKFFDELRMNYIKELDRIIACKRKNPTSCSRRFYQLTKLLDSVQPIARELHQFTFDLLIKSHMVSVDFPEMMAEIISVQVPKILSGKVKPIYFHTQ

Estrogen receptor beta [5] = molecular target: T1, Estrogen receptor beta; experiment: Minimum effective concentration required to activate Estrogen receptor 2 (ER beta); Not detected
Estrogen receptor = molecular target: T5, Estrogen receptor (Homo sapiens, UniProt P03372); experiment: Minimum effective concentration required to activate Estrogen receptor 1 (ER alpha); Not detected
T5 sequence (P03372 whole entry): T2 sequence (whole entry)

[6] = molecular target: T6, Peroxisome proliferator-activated receptor alpha (Homo sapiens) (UniProt Q07869); experiment: Minimum effective concentration for peroxisome proliferator activated receptor (PPAR alpha) activation
T6 sequence (whole entry): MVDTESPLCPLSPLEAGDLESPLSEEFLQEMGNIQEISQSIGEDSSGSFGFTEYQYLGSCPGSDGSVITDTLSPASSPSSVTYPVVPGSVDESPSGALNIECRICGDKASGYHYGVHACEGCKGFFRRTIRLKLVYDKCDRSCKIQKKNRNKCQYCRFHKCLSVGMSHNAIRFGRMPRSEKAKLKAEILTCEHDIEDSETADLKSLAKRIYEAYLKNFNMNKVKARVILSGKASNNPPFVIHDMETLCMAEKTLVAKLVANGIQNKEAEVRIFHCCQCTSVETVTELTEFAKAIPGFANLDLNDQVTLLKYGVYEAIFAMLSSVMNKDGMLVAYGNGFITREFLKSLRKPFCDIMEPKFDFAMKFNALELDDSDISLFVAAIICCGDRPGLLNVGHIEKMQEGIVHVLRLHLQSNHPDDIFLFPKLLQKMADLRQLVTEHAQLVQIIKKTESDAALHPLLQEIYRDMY

T1 sequence (Q92731 whole entry): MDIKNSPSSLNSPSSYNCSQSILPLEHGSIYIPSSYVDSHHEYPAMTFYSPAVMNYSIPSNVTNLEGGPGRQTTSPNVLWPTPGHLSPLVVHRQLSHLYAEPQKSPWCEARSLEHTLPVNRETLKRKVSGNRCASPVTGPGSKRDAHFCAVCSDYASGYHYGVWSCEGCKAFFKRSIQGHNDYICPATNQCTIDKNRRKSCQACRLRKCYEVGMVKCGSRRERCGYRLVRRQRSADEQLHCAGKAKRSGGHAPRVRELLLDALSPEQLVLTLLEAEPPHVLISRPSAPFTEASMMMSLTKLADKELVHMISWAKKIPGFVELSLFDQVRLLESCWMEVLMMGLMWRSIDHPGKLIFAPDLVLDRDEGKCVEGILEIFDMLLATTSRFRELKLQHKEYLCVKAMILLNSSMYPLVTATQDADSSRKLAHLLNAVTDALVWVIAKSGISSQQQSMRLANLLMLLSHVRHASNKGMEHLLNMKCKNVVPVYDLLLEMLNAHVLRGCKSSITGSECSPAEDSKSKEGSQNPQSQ

Row | IC50 (U2OS (Homo sapiens)) [µM] | MEC [3] [µM] | MEC [4] [µM] | MEC (Estrogen receptor beta [5]) | MEC (Estrogen receptor) | MEC [6] [µM] | Compound | MEC (Estrogen receptor beta [1]) [µM] | MEC [2] [µM]
1 | 32 | 1 | 1 | Not Active | Not Active |  | CC(=O)Oc1c(Cl)c(C)c(C(=O)O)c(OC(C)=O)c1C/C=C(C)/C=C/[C@@]1(C)[C@H](C)CCC(=O)[C@@H]1C |  | 
2 | 56 | 1 |  | Not Active | Not Active | 10 | C/C(=C\Cc1c(O)c(Cl)c(C)c(C=O)c1O)CC/C=C(\C)C1=CC(=O)C(C)(C)O1 |  | 

Row | Compound | IC50 (U2OS (Homo sapiens)) [µM] | MEC [3] [µM] | MEC [4] [µM] | MEC (Estrogen receptor beta [5]) | MEC (Estrogen receptor) | MEC [6] [µM] | MEC (Estrogen receptor beta [1]) [µM] | MEC [2] [µM]
3 | CC(/C=C/[C@@]1(C)[C@H](C)CCC(=O)[C@@H]1C)=C\Cc1c(O)c(Cl)c(C)c(C=O)c1O [ASCOCHLORIN] | 1 | 1 |  |  |  |  | 1 | 1
